The text below walks through data of ChEMBL document CHEMBL3769360, “Phthalimido-thiazoles as building blocks and their effects on the growth and morphology of Trypanosoma cruzi” (Eur J Med Chem, 2016).

The structures appear in SMILES notation.

One data set concerns Trypanosoma cruzi. Put plainly: Induction of apoptosis in trypamostigote form of Trypanosoma cruzi Y assessed as necrotic cells at 25 uM after 24 hrs by Annexin V-FITC/propidium iodide staining based flow cytometry relative to untreated control. It is filed as functional.
Settings: not given
Put shortly:
(§1)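 Trypomastigotes (1 × 10^7) incubated 24 h at 37 °C with or without compound. Then labelled with annexin V-FITC and propidium iodide using a kit per the manufacturer's instructions and analysed by flow cytometry. Two independent experiments, each concentration in duplicate; comparison against untreated cells.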
On the technique in general: In flow cytometry, cells or beads pass a laser one at a time.
On to `O=C(Cn1ccnc1[N+](=O)[O-])NCc1ccccc1` [BENZNIDAZOLE], for which the Activity is 56%.

The test system of another data set is Trypanosoma cruzi. Put plainly: Induction of apoptosis in trypamostigote form of Trypanosoma cruzi Y assessed as late apoptotic cells at 25 uM after 24 hrs by Annexin V-FITC/propidium iodide staining based flow cytometry relative to untreated control. It is filed as functional.
Settings: not given
An outline of the steps: as §1
As for `O=C(Cn1ccnc1[N+](=O)[O-])NCc1ccccc1` [BENZNIDAZOLE], the Activity stood at 56%.

System in another data set: not listed separately
In words: Lipophilicity, log P of compound. The data set is classed as physicochemical. As to conditions: octanol/water.
Usually logP stands for a log measure of how a compound divides between an organic and an aqueous phase. `O=C1c2ccccc2C(=O)N1Nc1nc(-c2ccc(-c3ccccc3)cc2)cs1` came in with a lipophilicity (logP) of 5.66.
Same read-out and setting: the same measure for `O=C1c2ccccc2C(=O)N1Nc1nc(-c2ccc3ccccc3c2)cs1`: 4.98.
For `O=C1c2ccccc2C(=O)N1Nc1nc(-c2ccccc2)cs1`, the logP stood at 3.98.

System in another data set: not listed separately
In words: Selectivity index, ratio of MNTD90 for cytotoxicity against BALB/c mouse splenocytes to IC50 for trypamostigote form of Trypanosoma cruzi Y infected in African green monkey Vero cells. The data set is classed as toxicity, cell-based. As to conditions: read-out: Selectivity Index.
In the case of `O=C(Cn1ccnc1[N+](=O)[O-])NCc1ccccc1` [BENZNIDAZOLE], the selectivity ratio was found to be 15.2.
For `O=C1c2ccccc2C(=O)N1C/C=N/N=c1\scc(-c2ccc([N+](=O)[O-])cc2)n1-c1ccccc1`, the selectivity ratio came to 64.6.
`O=C1c2ccccc2C(=O)N1C/C=N/N=c1\scc(-c2ccc3ccccc3c2)n1-c1ccccc1`: the selectivity ratio is 410.
Turning to `O=C1c2ccccc2C(=O)N1C/C=N/N=c1/[nH]c(CCl)cs1`, the selectivity ratio was 33.5.
Still for that read-out and setting: to `O=C1c2ccccc2C(=O)N1Nc1nc(CCl)cs1` belongs 0.3.

Another data set deals with Trypanosoma cruzi. Put plainly: Trypanocidal activity against trypamostigote form of Trypanosoma cruzi Y infected in African green monkey Vero cells after 24 hrs by neubauer chamber method. It is filed as functional, organism-based.
Settings: not given
An outline of the steps:
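Y strain trypomastigotes harvested from Vero cell supernatants, 4 × 10^5 cells/well, compounds in triplicate, benznidazole as positive control. Incubated 24 h at 37 °C, 5% CO2. Motile parasites counted in a Neubauer chamber; untreated wells = 100%. IC50 by nonlinear regression over at least seven concentrations.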
A word on the IC50: it is the concentration at which inhibition is half-maximal. `O=C(Cn1ccnc1[N+](=O)[O-])NCc1ccccc1` [BENZNIDAZOLE] displayed a 50% inhibitory concentration (IC50) of 6.3 µM.
On the same count and under the same terms, the same measure for `O=C1c2ccccc2C(=O)N1C/C=N/N=c1\scc(-c2ccc(F)cc2)n1-c1ccccc1`: 73.8 µM; for `O=C1c2ccccc2C(=O)N1Nc1nc(-c2ccc(F)cc2)cs1`: 52.1 µM.
Same read-out and setting: to `Cc1ccc(-c2cs/c(=N\N=C\CN3C(=O)c4ccccc4C3=O)n2-c2ccccc2)cc1` belongs 33.3 µM; to `O=C1c2ccccc2C(=O)N1Nc1nc(-c2ccc([N+](=O)[O-])cc2)cs1`, 84.9 µM.
Still for that read-out and setting: to `O=C1c2ccccc2C(=O)N1C/C=N/N=c1\scc(-c2ccc(-c3ccccc3)cc2)n1-c1ccccc1` belongs 98 µM; to `COc1ccc(-c2csc(NN3C(=O)c4ccccc4C3=O)n2)cc1`, 50.3 µM.
As for `COc1ccc(-c2cs/c(=N\N=C\CN3C(=O)c4ccccc4C3=O)n2-c2ccccc2)cc1`, the IC50 stood at 10 µM.
Still for that read-out and setting: the same measure for `O=C1c2ccccc2C(=O)N1Nc1nc(-c2ccc(Cl)c(Cl)c2)cs1`: 88.8 µM; for `O=C1c2ccccc2C(=O)N1C/C=N/N=c1\scc(-c2ccc([N+](=O)[O-])cc2)n1-c1ccccc1`: 3.2 µM; for `Cc1sc(NN2C(=O)c3ccccc3C2=O)nc1-c1ccc(Br)cc1`: 38.2 µM.
On the same count and under the same terms, to `NC(=S)NN1C(=O)c2ccccc2C1=O` belongs 52 µM.
In the case of `O=C1c2ccccc2C(=O)N1Nc1nc(-c2ccc(Br)cc2)cs1`, the 50% inhibitory concentration (IC50) amounted to 89.8 µM.
Compound `O=C1c2ccccc2C(=O)N1C/C=N/N=c1\scc(-c2ccc3ccccc3c2)n1-c1ccccc1` came in with a half-maximal inhibitory concentration (IC50) of 0.5 µM.
Same read-out and setting: the same measure for `Cc1ccc(-c2csc(NN3C(=O)c4ccccc4C3=O)n2)cc1`: 107 µM; for `O=C1c2ccccc2C(=O)N1C/C=N/N=c1\scc(-c2ccc(Cl)cc2)n1-c1ccccc1`: 18.4 µM.
Compound `O=C1c2ccccc2C(=O)N1Nc1nc(-c2ccc(-c3ccccc3)cc2)cs1` yielded a concentration for half-maximal inhibition (IC50) of 27.5 µM.
Same read-out and setting: to `O=C1c2ccccc2C(=O)N1Nc1nc(-c2cccc([N+](=O)[O-])c2)cs1` belongs 91.1 µM.
Take `O=C1c2ccccc2C(=O)N1Nc1nc(-c2ccc(Cl)cc2)cs1`: half-maximal inhibition (IC50) was put at 86.2 µM.
On the same count and under the same terms, the same measure for `O=C1c2ccccc2C(=O)N1Nc1nc(-c2ccc3ccccc3c2)cs1`: 4.7 µM.
In the case of `O=C1c2ccccc2C(=O)N1C/C=N/N=c1/[nH]c(CCl)cs1`, the IC50 was 2.2 µM.
As to `O=C1c2ccccc2C(=O)N1Nc1nc(CCl)cs1`, 54.4 µM corresponded to half-maximal inhibition (IC50).
In turn, `O=C1c2ccccc2C(=O)N1C/C=N/N=c1\scc(-c2ccc(Br)cc2)n1-c1ccccc1` yielded an IC50 of 9.7 µM.
On the same count and under the same terms, the same measure for `O=C1c2ccccc2C(=O)N1Nc1nc(-c2ccc(Cl)cc2Cl)cs1`: 22.7 µM.
Still for that read-out and setting: the same measure for `O=C1c2ccccc2C(=O)N1C/C=N/N=c1\scc(-c2ccccc2)n1-c1ccccc1`: 8.8 µM; for `O=C1c2ccccc2C(=O)N1Nc1nc(-c2ccccc2)cs1`: 108 µM.

For another data set, the system named is Trypanosoma cruzi. In words: Trypanocidal activity against epimastigote form of Trypanosoma cruzi Dm28c after 11 days by neubauer chamber method. The data set is classed as functional. As to conditions: 264 h.
The compound `O=C1c2ccccc2C(=O)N1Nc1nc(-c2ccc(F)cc2)cs1` gave a half-inhibitory concentration (IC50) of 26.5 µM.
As for `Cc1ccc(-c2cs/c(=N\N=C\CN3C(=O)c4ccccc4C3=O)n2-c2ccccc2)cc1`, the concentration for half-maximal inhibition (IC50) came out at 57.8 µM.
On the same count and under the same terms, the same measure for `O=C1c2ccccc2C(=O)N1Nc1nc(-c2ccc([N+](=O)[O-])cc2)cs1`: 13.3 µM.
Same read-out and setting: to `O=C1c2ccccc2C(=O)N1C/C=N/N=c1\scc(-c2ccc(-c3ccccc3)cc2)n1-c1ccccc1` belongs 44.2 µM.
Still for that read-out and setting: the same measure for `O=C1c2ccccc2C(=O)N1C/C=N/NC(=S)Nc1ccccc1`: 36.9 µM; for `COc1ccc(-c2csc(NN3C(=O)c4ccccc4C3=O)n2)cc1`: 6.4 µM; for `O=C1c2ccccc2C(=O)N1Nc1nc(-c2ccc(Cl)c(Cl)c2)cs1`: 69.3 µM.
For the compound `O=C1c2ccccc2C(=O)N1C/C=N/N=c1\scc(-c2ccc([N+](=O)[O-])cc2)n1-c1ccccc1`, it took 12.2 µM to reach half-maximal inhibition (IC50).
For the compound `Cc1sc(NN2C(=O)c3ccccc3C2=O)nc1-c1ccc(Br)cc1`, the IC50 stood at 13.9 µM.
Same read-out and setting: to `NC(=S)NN1C(=O)c2ccccc2C1=O` belongs 56.8 µM; to `O=C1c2ccccc2C(=O)N1Nc1nc(-c2ccc(Br)cc2)cs1`, 14.8 µM.
On the same count and under the same terms, the same measure for `O=C1c2ccccc2C(=O)N1C/C=N/N=c1\scc(-c2ccc3ccccc3c2)n1-c1ccccc1`: 11.9 µM; for `Cc1ccc(-c2csc(NN3C(=O)c4ccccc4C3=O)n2)cc1`: 70.4 µM; for `O=C1c2ccccc2C(=O)N1C/C=N/N=c1\scc(-c2ccc(Cl)cc2)n1-c1ccccc1`: 10.6 µM.
`O=C1c2ccccc2C(=O)N1Nc1nc(-c2ccc(-c3ccccc3)cc2)cs1` had an IC50 of 4 µM.
Take `O=C1c2ccccc2C(=O)N1Nc1nc(-c2cccc([N+](=O)[O-])c2)cs1`: the IC50 stood at 43.2 µM.
For the compound `O=C1c2ccccc2C(=O)N1Nc1nc(-c2ccc(Cl)cc2)cs1`, the half-maximal inhibitory concentration (IC50) amounted to 30.6 µM.
The same measure, in the same setting: the same measure for `O=C1c2ccccc2C(=O)N1Nc1nc(-c2ccc3ccccc3c2)cs1`: 8 µM; for `O=C1c2ccccc2C(=O)N1C/C=N/N=c1/[nH]c(CCl)cs1`: 85.7 µM; for `O=C1c2ccccc2C(=O)N1Nc1nc(CCl)cs1`: 226 µM.
The same measure, in the same setting: the same measure for `O=C1c2ccccc2C(=O)N1Nc1nc(-c2ccc(Cl)cc2Cl)cs1`: 10.1 µM.
`O=C1c2ccccc2C(=O)N1Nc1nc(-c2ccccc2)cs1` registered an IC50 of 70.2 µM.

System in another data set: not listed separately
In words: Cytotoxicity against BALB/c mouse splenocytes assessed as highest non-toxic concentration causing >90 % incorporation of [3H]-thymidine after 24 hrs by beta counting method. As to conditions: read-out: MNTD90. The data set is classed as cell-based, Splenocyte. An outline of the steps: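 BALB/c mouse splenocytes at 5 × 10^6 cells/well in RPMI-1640 with 10% inactivated FBS. Compounds were dissolved in DMSO (10 mg/mL stock) and serially diluted to 1.0, 5.0, 10, 25, 50 and 100 (final), in triplicate. Controls were saponin and medium with DMSO. 3H-thymidine was added, then 24 h at 37 °C, 5% CO2, and beta counting. Untreated = 100%; >90% incorporation counted as nontoxic.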
On to `O=C1c2ccccc2C(=O)N1C/C=N/N=c1\scc(-c2ccc(F)cc2)n1-c1ccccc1`, for which the MNTC at 24 h was 219 µM.
As for `O=C1c2ccccc2C(=O)N1Nc1nc(-c2ccc(F)cc2)cs1`, the MNTC at 24 h came out at 2.9 µM.
Same read-out and setting: the same measure for `Cc1ccc(-c2cs/c(=N\N=C\CN3C(=O)c4ccccc4C3=O)n2-c2ccccc2)cc1`: 221 µM.
`O=C1c2ccccc2C(=O)N1Nc1nc(-c2ccc([N+](=O)[O-])cc2)cs1`: the MNTC at 24 h is 2.7 µM.
As for `O=C1c2ccccc2C(=O)N1C/C=N/N=c1\scc(-c2ccc(-c3ccccc3)cc2)n1-c1ccccc1`, the MNTC at 24 h turned out to be 194 µM.
Still for that read-out and setting: the same measure for `O=C1c2ccccc2C(=O)N1C/C=N/NC(=S)Nc1ccccc1`: 50 µM.
Consider `COc1ccc(-c2csc(NN3C(=O)c4ccccc4C3=O)n2)cc1`, for which the MNTC at 24 h stood at 14.2 µM.
The same measure, in the same setting: the same measure for `COc1ccc(-c2cs/c(=N\N=C\CN3C(=O)c4ccccc4C3=O)n2-c2ccccc2)cc1`: 213 µM; for `O=C1c2ccccc2C(=O)N1Nc1nc(-c2ccc(Cl)c(Cl)c2)cs1`: 2.6 µM; for `O=C1c2ccccc2C(=O)N1C/C=N/N=c1\scc(-c2ccc([N+](=O)[O-])cc2)n1-c1ccccc1`: 207 µM.
Same read-out and setting: the same measure for `Cc1sc(NN2C(=O)c3ccccc3C2=O)nc1-c1ccc(Br)cc1`: 2.4 µM; for `NC(=S)NN1C(=O)c2ccccc2C1=O`: 4.5 µM; for `O=C1c2ccccc2C(=O)N1Nc1nc(-c2ccc(Br)cc2)cs1`: 2.5 µM.
For `O=C1c2ccccc2C(=O)N1C/C=N/N=c1\scc(-c2ccc3ccccc3c2)n1-c1ccccc1`, the MNTC at 24 h came out at 205 µM.
On to `Cc1ccc(-c2csc(NN3C(=O)c4ccccc4C3=O)n2)cc1`, for which the MNTC at 24 h came to 14.9 µM.
`O=C1c2ccccc2C(=O)N1C/C=N/N=c1\scc(-c2ccc(Cl)cc2)n1-c1ccccc1`: the MNTC at 24 h was 211 µM.
The same measure, in the same setting: to `O=C1c2ccccc2C(=O)N1Nc1nc(-c2ccc(-c3ccccc3)cc2)cs1` belongs 252 µM.
Still for that read-out and setting: to `O=C1c2ccccc2C(=O)N1Nc1nc(-c2cccc([N+](=O)[O-])c2)cs1` belongs 2.7 µM; to `O=C1c2ccccc2C(=O)N1Nc1nc(-c2ccc(Cl)cc2)cs1`, 2.8 µM; to `O=C1c2ccccc2C(=O)N1Nc1nc(-c2ccc3ccccc3c2)cs1`, 269 µM.
For the compound `O=C1c2ccccc2C(=O)N1C/C=N/N=c1\scc(-c2ccc(Cl)c(Cl)c2)n1-c1ccccc1`, the MNTC at 24 h is 197 µM.
The same measure, in the same setting: to `O=C1c2ccccc2C(=O)N1C/C=N/N=c1/[nH]c(CCl)cs1` belongs 73.7 µM; to `O=C1c2ccccc2C(=O)N1Nc1nc(CCl)cs1`, 17 µM; to `O=C1c2ccccc2C(=O)N1C/C=N/N=c1\scc(-c2ccc(Br)cc2)n1-c1ccccc1`, 96.6 µM.
On the same count and under the same terms, to `O=C1c2ccccc2C(=O)N1Nc1nc(-c2ccc(Cl)cc2Cl)cs1` belongs 12.8 µM; to `O=C1c2ccccc2C(=O)N1C/C=N/N=c1\scc(-c2ccccc2)n1-c1ccccc1`, 228 µM.
In the case of `O=C1c2ccccc2C(=O)N1Nc1nc(-c2ccccc2)cs1`, the MNTC at 24 h was 3.1 µM.
